Laboratory results published in ChEMBL document CHEMBL1772954, “Antifungal, cytotoxic and SAR studies of a series of N-alkyl, N-aryl and N-alkylphenyl-1,4-pyrrolediones and related compounds” (Bioorg Med Chem, 2011).
Converted amounts (≈) assume the structure as drawn.

Assays:
Assay type in all cases: functional
[1] = test system: Candida tropicalis; test: Antifungal activity against Candida tropicalis C 131 2000
Method in brief: (§1)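 CLSI M27-A3 broth microdilution in RPMI-1640 buffered to pH 7.0 with MOPS. Inoculum 1-5 × 10^3 CFU/mL. Compound twofold dilutions from 250 to 0.24 µg/ml, final DMSO <1%. Incubated at 35 °C in a moist, dark chamber and read at 48 h. MIC is the lowest concentration giving total growth inhibition. For MFC, 5 µL from clear wells was plated in duplicate on SDA; MFC is the lowest concentration with no growth.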

[2] = test system: Aspergillus fumigatus; test: Antifungal activity against Aspergillus fumigatus ATCC 26934
Method in brief: (§2)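 Broth microdilution per CLSI M38-A2 in RPMI-1640 with MOPS at pH 7.0. Inoculum 1-5 × 10^3 CFU/mL, with twofold compound dilutions spanning 250-0.24 µg/ml (final DMSO <1%). Plates incubated at 35 °C, moist and dark, and read when the control fungus had grown. MIC is total growth inhibition. MFC comes from subculturing clear wells in duplicate onto SDA.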

[3] = test system: Nannizzia gypsea; test: Antifungal activity against Microsporum gypseum C 115 2000
Method in brief: (§3)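 Dermatophytes tested by CLSI M38-A2 microdilution in MOPS-buffered RPMI-1640 at pH 7.0. Inoculum 1-5 × 10^3 CFU/mL; compounds 250 to 0.24 µg/ml in twofold steps, final DMSO <1%. Incubated at 28 °C in a moist, dark chamber and read according to control growth. MIC is the lowest concentration with complete inhibition. MFC is the lowest concentration with no growth after duplicate subculture on SDA.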

[4] = test system: Aspergillus niger; test: Antifungal activity against Aspergillus niger ATCC 9029; method in brief: as §2
[5] = test system: Candida albicans; test: Antifungal activity against Candida albicans ATCC 10213; method in brief: as §1
[6] = test system: Trichophyton rubrum; test: Antifungal activity against Trichophyton rubrum C 113 2000; method in brief: as §3
[7] = test system: Saccharomyces cerevisiae; test: Antifungal activity against Saccharomyces cerevisiae ATCC 9763; method in brief: as §1
[8] = test system: Trichophyton mentagrophytes; test: Antifungal activity against Trichophyton mentagrophytes ATCC 9972; method in brief: as §3
[9] = test system: Aspergillus flavus; test: Antifungal activity against Aspergillus flavus ATCC 9170; method in brief: as §2
[10] = test system: Cryptococcus neoformans; test: Antifungal activity against Cryptococcus neoformans ATCC 32264; method in brief: as §1

Row | SMILES | MFC [1] [µg/mL] | MIC [1] [µg/mL] | MFC [2] [µg/mL] | MIC [2] [µg/mL] | MFC [3] [µg/mL] | MIC [3] [µg/mL] | MFC [4] [µg/mL] | MIC [4] [µg/mL] | MFC [5] [µg/mL] | MIC [5] [µg/mL] | MFC [6] [µg/mL] | MIC [6] [µg/mL] | MFC [7] [µg/mL] | MIC [7] [µg/mL] | MFC [8] [µg/mL] | MIC [8] [µg/mL] | MFC [9] [µg/mL] | MIC [9] [µg/mL] | MFC [10] [µg/mL] | MIC [10] [µg/mL]
1 | CC1=C(C)C(=O)N(CCCc2ccccc2)C1=O | > 250 | > 250 | > 250 | > 250 | 250 (≈ 1030 µM) | 125 (≈ 514 µM) | > 250 | > 250 | > 250 | > 250 | 250 (≈ 1030 µM) | 62.5 (≈ 257 µM) | > 250 | > 250 | > 250 | 250 (≈ 1030 µM) | > 250 | > 250 | 250 (≈ 1030 µM) | 125 (≈ 514 µM)
2 | CC1=CC(=O)N(Cc2ccccc2)C1O (configuration not stated) | > 250 | > 250 | > 250 | > 250 | > 250 | > 250 | > 250 | > 250 | > 250 | > 250 | > 250 | > 250 | > 250 | > 250 | > 250 | > 250 | > 250 | > 250 | > 250 | > 250
3 | O=C1C=CC(O)N1CCCCc1ccccc1 (configuration not stated) | > 250 | > 250 | > 250 | > 250 | 250 (≈ 1080 µM) | 125 (≈ 540 µM) | > 250 | > 250 | > 250 | > 250 | 250 (≈ 1080 µM) | 62.5 (≈ 270 µM) | > 250 | > 250 | 125 (≈ 540 µM) | 62.5 (≈ 270 µM) | > 250 | > 250 | > 250 | 250 (≈ 1080 µM)
4 | CC1=CC(O)N(Cc2ccccc2)C1=O (configuration not stated) | > 250 | > 250 | > 250 | > 250 | > 250 | > 250 | > 250 | > 250 | > 250 | > 250 | > 250 | > 250 | > 250 | > 250 | > 250 | > 250 | > 250 | > 250 | > 250 | > 250
5 | CC1=C(C)C(=O)N(CCc2ccccc2)C1=O | > 250 | > 250 | > 250 | > 250 | > 250 | 250 (≈ 1090 µM) | > 250 | > 250 | > 250 | > 250 | 250 (≈ 1090 µM) | 62.5 (≈ 273 µM) | > 250 | > 250 | > 250 | 250 (≈ 1090 µM) | > 250 | > 250 | > 250 | 250 (≈ 1090 µM)
6 | O=C1CCC(=O)N1c1ccccc1 | > 250 | > 250 | > 250 | > 250 | > 250 | > 250 | > 250 | > 250 | > 250 | > 250 | > 250 | > 250 | > 250 | > 250 | > 250 | > 250 | > 250 | > 250 | > 250 | > 250
7 | CC1=CC(O)N(c2ccccc2)C1=O (configuration not stated) | > 250 | > 250 | > 250 | > 250 | > 250 | > 250 | > 250 | > 250 | > 250 | > 250 | > 250 | > 250 | > 250 | > 250 | > 250 | > 250 | > 250 | > 250 | > 250 | > 250
8 | O=C1CCC(=O)N1Cc1ccccc1 | > 250 | > 250 | > 250 | > 250 | > 250 | > 250 | > 250 | > 250 | > 250 | > 250 | > 250 | > 250 | > 250 | > 250 | > 250 | > 250 | > 250 | > 250 | > 250 | > 250
9 | CC(=O)N1CCN(c2ccc(OCC3COC(Cn4ccnc4)(c4ccc(Cl)cc4Cl)O3)cc2)CC1 (configuration not stated) [KETOCONAZOLE] | 0.97 (≈ 1.83 µM) | – | 3.9 (≈ 7.34 µM) | 0.12 (≈ 0.226 µM) | 0.24 (≈ 0.452 µM) | 0.06 (≈ 0.113 µM) | 1.95 (≈ 3.67 µM) | 0.24 (≈ 0.452 µM) | 1.95 (≈ 3.67 µM) | 0.48 (≈ 0.903 µM) | 0.12 (≈ 0.226 µM) | 0.03 (≈ 0.0565 µM) | 0.97 (≈ 1.83 µM) | 0.48 (≈ 0.903 µM) | 0.12 (≈ 0.226 µM) | 0.03 (≈ 0.0565 µM) | 3.9 (≈ 7.34 µM) | 0.48 (≈ 0.903 µM) | 1.95 (≈ 3.67 µM) | 0.24 (≈ 0.452 µM)
10 | O=C1CCC(=O)N1CCc1ccccc1 | > 250 | > 250 | > 250 | > 250 | > 250 | > 250 | > 250 | > 250 | > 250 | > 250 | > 250 | > 250 | > 250 | > 250 | > 250 | > 250 | > 250 | > 250 | > 250 | > 250
11 | CC1=CC(O)N(CCCc2ccccc2)C1=O (configuration not stated) | > 250 | > 250 | > 250 | > 250 | > 250 | > 250 | > 250 | > 250 | > 250 | > 250 | > 250 | > 250 | > 250 | > 250 | > 250 | > 250 | > 250 | > 250 | > 250 | > 250
12 | O=C(O)/C=C\C(=O)Nc1ccccc1 | > 250 | > 250 | > 250 | > 250 | > 250 | 125 (≈ 654 µM) | > 250 | > 250 | > 250 | – | 250 (≈ 1310 µM) | 62.5 (≈ 327 µM) | > 250 | 125 (≈ 654 µM) | > 250 | 250 (≈ 1310 µM) | > 250 | > 250 | > 250 | > 250
13 | CC1=CC(O)N(CCc2ccccc2)C1=O (configuration not stated) | > 250 | > 250 | > 250 | > 250 | > 250 | > 250 | > 250 | > 250 | > 250 | > 250 | > 250 | > 250 | > 250 | > 250 | > 250 | > 250 | > 250 | > 250 | > 250 | > 250
14 | O=C1C(c2ccccc2)=C(c2ccccc2)C(=O)N1c1ccccc1 | > 250 | > 250 | > 250 | > 250 | > 250 | > 250 | > 250 | > 250 | > 250 | > 250 | > 250 | > 250 | > 250 | > 250 | > 250 | > 250 | > 250 | > 250 | > 250 | > 250
15 | O=C(O)/C=C\C(=O)NCc1ccccc1 | > 250 | > 250 | > 250 | > 250 | > 250 | > 250 | > 250 | > 250 | > 250 | – | > 250 | > 250 | > 250 | 250 (≈ 1220 µM) | > 250 | > 250 | > 250 | > 250 | > 250 | > 250
